# The list is not random: actives were taken first. Their share in the collection is about 1.9%.
# APJ antag = APJ receptor antagonism. 330,000 tested, 0.32% active. P35414. CHO-K1 APJ beta-arrestin complementation, luminescence. inhibition, % at 20 µM;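 active = inhibition above about 40% at 20 µM, limit read from the data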;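 also: cells challenged with 10 nM apelin-13 agonist together with compound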
# CCR6 antagonist = blocks CCL20-driven beta-arrestin recruitment at human CCR6; 340,000 tested, 0.49% active; CHO-K1 CCR6 PathHunter beta-arrestin, luminescence, CCL20-stimulated; inhibition, % at 20 µM; AID 493098; P51684;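 active = compounds whose inhibition of the agonist-driven luminescence signal at 20 µM reaches about 50%, limit read from the data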;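 also: cells stimulated with CCL20 at 14 nM final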
# Target sequence (P51684 whole entry, looked up): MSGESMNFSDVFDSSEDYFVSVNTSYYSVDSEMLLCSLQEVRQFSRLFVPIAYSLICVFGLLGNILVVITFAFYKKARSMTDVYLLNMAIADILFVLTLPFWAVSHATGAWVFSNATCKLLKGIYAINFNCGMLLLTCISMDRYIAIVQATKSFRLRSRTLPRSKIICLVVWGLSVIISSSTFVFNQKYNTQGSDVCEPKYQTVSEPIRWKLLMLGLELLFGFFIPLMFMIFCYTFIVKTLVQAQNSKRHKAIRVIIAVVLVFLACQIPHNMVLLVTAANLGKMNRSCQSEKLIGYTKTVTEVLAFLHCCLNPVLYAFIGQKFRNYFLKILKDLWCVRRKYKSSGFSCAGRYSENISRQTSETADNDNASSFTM
# TAG inh = triacylglycerol accumulation inhibition; 230,000 tested, 0.66% active; H9c2 cells, Nile Red lipid (TAG) fluorescence; cells loaded with 200 µM oleic acid; AID 651582; inhibition, % at 12.5 µM;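 active = pattern-corrected inhibition of lipid staining of at least 50% with the nuclear-stain viability signal not falling by more than 50%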
# CXCR6 block = inhibitors of human CXCR6 receptor | 360,000 tested, 0.36% active | AID 602244 | O00574 | inhibition, % at 20 µM | CHO-K1 PathHunter CXCR6 beta-arrestin, luminescence; in the data active = inhibition above about 34%, passing the limit was not always enough;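 also: antagonist mode with CXCL16 agonist at 10 nM final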
# EBI2 antag = antagonists of human EBI2 receptor | P32249 | EBI2 beta-arrestin recruitment, luminescence, 7a,25-OHC stimulated | 360,000 tested, 0.81% active | inhibition, % at 5 µM | AID 651636; in the data active = inhibition above about 38%;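 also: enzyme fragment complementation signal reports receptor beta-arrestin coupling in cells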
# APJ agonist = activates the human apelin receptor APJ | P35414 | CHO-K1 APJ PathHunter beta-arrestin, luminescence; 0% DMSO wells, 100% apelin | activation, % at 20 µM | 330,000 tested, 0.11% active | AID 2520;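 active = activation more than six SD over the plate average, tested at 20 µM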
#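 Assay system: CHO-K1 cells stably expressing ProLink-tagged human APJ and arrestin–beta-gal acceptor. Compound dosing: 20 µM single point, 1% DMSO. Times: 16-18 h seeding, 90 min dark compound exposure, 60 min detection. Detection: beta-gal luminescence. Evaluation: APJ–arrestin association signal. Controls: negative DMSO alone, positive Apelin-13 at 10 nM.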
# A number is an active result; . = inactive; / = not tested or not shown.
SMILES,APJ antag,CCR6 antagonist,TAG inh,CXCR6 block,EBI2 antag,APJ agonist
CC(C)(C)OC(=O)NCCCCCNC(=O)c1[nH]cnc1C(=O)Nc1cc(Br)ccc1F,/,/,.,.,.,/
COc1ccccc1OC(=O)c1cc2ccccc2oc1=O,.,.,/,.,.,.
CC(C)NC(=O)C1(C)CCCCN1Cc1ccc(OCc2ccccc2)cc1 (centres undefined),/,/,.,.,.,/
COc1cc(/C=C2/C(=O)NN(c3cccc(Cl)c3)C2=O)cc(OC)c1O,.,52,.,.,.,.
CC1=NN(c2nc(N)nc(/C(C#N)=C/c3ccc([N+](=O)[O-])o3)n2)C(C)(C)C1,/,53.0,.,.,.,/
CCCCn1c(N)c(N(Cc2ccccc2OC)C(=O)CN2C(=O)NC(C)(c3ccccc3)C2=O)c(=O)[nH]c1=O (centres undefined),.,.,.,.,.,.
O=C(NCCc1ccccc1)c1cccs1,.,.,.,.,.,.
CCN(CCc1ccccc1)c1ccc2c(c1)C1CC2CCN1Cc1ccccc1 (centres undefined),/,/,.,.,.,/
Cc1ccc2c(c1)c1ncnc(N3CCOCC3)c1n2C,.,.,.,.,.,.
N#CC(C#N)=c1ccc2c(c1)NC1(CCCCC1)N=2,.,54.1,.,.,.,.
CCc1nnc(NC(=O)c2cc(Cl)ccn2)s1,.,.,/,.,.,.
CCCCn1nc(C(=O)NCC(c2cccs2)N2CCOCC2)c2ccccc2c1=O (centres undefined),.,.,.,.,.,.
COc1ccc(COc2cc(-c3cccc(OC)c3)nc3ccc(NC(=O)c4ccc(OC)cc4)cc23)cc1,.,.,57,.,.,.
Cc1cccc(NC(=O)Nc2ccc(Oc3c(F)c(F)c(F)c(F)c3F)cc2)c1,.,.,/,.,.,.
N#CC(C#N)=C1NC2(CCCCC2)Cc2ccccc21,.,.,.,.,.,.
COc1ccc(C(=O)Nc2nc(-c3ccc([N+](=O)[O-])cc3)c(-c3ccc(OC)cc3)s2)cc1,.,61,/,.,.,.
CCOC(=O)C1=C(C)NC(c2cccs2)C(=O)N1 (centres undefined),.,.,.,.,.,.
NS(=O)(=O)c1ccc(CCNC(=O)c2ccc(NC3=NC4CS(=O)(=O)CC4S3)cc2)cc1 (centres undefined),.,.,/,.,.,.
S=c1[nH]nc(-c2cc(-c3ccccc3)n[nH]2)n1/N=C/C=C/c1ccccc1,.,.,.,.,.,.
CSc1cccc(NC(=S)N(CCCN2CCCC2)Cc2cccn2Cc2ccc(Cl)cc2)c1,.,.,57,.,.,.
O=C1C2C(C(=O)N1/N=C/c1ccc([N+](=O)[O-])o1)C1C=CC2C12CC2 (centres undefined),.,.,/,.,.,.
O=C(NCc1ccccn1)c1cccc(S(=O)(=O)N2CCCCC2)c1,.,.,.,.,.,.
Cc1cc(C)c2c(=O)n(CC(=O)Nc3cccc(Cl)c3C)sc2n1,.,.,.,79.7,.,.
Cc1ccc(O)c(N=Cc2cc(Cc3ccccc3)cc([N+](=O)[O-])c2O)c1,.,.,/,.,.,.
CC(=NNC(=S)N(Cc1ccccn1)Cc1ccccn1)c1cnccn1,/,.,.,.,.,/
SMILES,APJ antag,CCR6 antagonist,TAG inh,CXCR6 block,EBI2 antag,APJ agonist
COc1ccc(-n2c(C)cc(C(=O)CCl)c2C)cc1,.,.,64.4,.,.,.
Cc1cccc2c1-c1sc(C(=O)Nc3ccccc3N3CCN(C)CC3)cc1CO2,.,.,.,.,.,.
C#CCOCCOCCOCCNc1nc(N2CCN(C(=O)CCCCCCCCCCNC(=O)[C@H](CCCCN)n3cc(C)nn3)CC2)nc(N2CCN(C(=O)CCCCCCCCCCNC(=O)[C@@H]([C@H](C)CC)n3cc(CCCCCN)nn3)CC2)n1,.,/,74.6,.,.,.
O=C(Nc1cccc(Cl)c1)c1cc(N=Nc2ccc([N+](=O)[O-])cc2Cl)ccc1O,56.1,100.3,/,63.6,.,.
Nc1nn2c(-c3ccccc3)cc(=O)[nH]c2c1N=Nc1ccc(Br)cc1,/,.,/,41,.,/
O=C(COC(=O)c1cc(F)cc(F)c1)NCCCc1ccccc1,.,.,/,.,.,.
Cc1cc2ccccn2c1C(=O)c1ccc([N+](=O)[O-])o1,.,.,.,.,.,.
CN(CC(=O)Nc1cccc2ccccc12)C(=O)c1cccc(S(=O)(=O)N(C)C)c1,.,.,.,.,.,.
O=C(c1ccccc1)N1CCC(c2nc(-c3ccc(S(=O)(=O)N4CCOCC4)cc3)no2)CC1,.,.,.,.,.,.
O=C(Nc1nnc(C2CC2)s1)c1cc([N+](=O)[O-])ccc1N1CCCCC1,.,72,/,.,.,.
Oc1ccc(CN2CCN(c3ccccc3)CC2)c2cccnc12,.,.,/,.,60.0,.
O=C(CSc1n[nH]c(=O)n1-c1ccccc1)N1CCOCC1,.,.,/,.,.,.
CSc1ccc(/C=C/c2ccc3cccc(O)c3n2)cc1,.,.,.,.,.,.
OC(COCc1ccccc1)CN1CCN(Cc2ccc3c(c2)OCO3)CC1 (centres undefined),.,.,.,.,.,.
COC(=O)c1cc(=O)n(Cc2ccc3c(c2)OCO3)c(=Nc2ccc(F)c(Cl)c2)s1,.,.,.,.,63.9,.
COc1ccccc1NC(=S)N=Nc1c(O)[nH]c2ccc(Br)cc12,.,.,50.4,.,.,.
COc1ccc([C@H]2CC(=O)C=C(c3cc4ccccc4s3)C2)cc1,.,.,/,.,62.9,.
O=C(c1cccs1)N1CCC(c2nc(-c3ccc(S(=O)(=O)N4CCOCC4)cc3)no2)CC1,.,.,/,.,.,.
COc1ccc(NC(=O)CN2CCN(S(=O)(=O)c3ccc(Cl)cc3)CC2)cc1Cl,.,.,.,.,38,.
O=C1C(NS(=O)(=O)c2cccs2)=C(N2CCN(c3cccc(Cl)c3)CC2)C(=O)c2ccccc21,.,.,50,.,.,.
C#CCOCCOCCOCCNc1nc(N2CCN(C(=O)CCCCCCCCCCNC(=O)[C@H](CCCCN)n3cc(C[C@@H](C)CC)nn3)CC2)nc(N2CCN(C(=O)CCCCCCCCCCNC(=O)[C@H](CCCCN)n3cc(C[C@@H](C)CC)nn3)CC2)n1,/,.,88.4,.,.,/
COc1ccccc1-c1sc2cc3c(cc2c1-c1ccc(OCCN2CCCCC2)cc1)OCO3,.,.,62.7,.,.,.
O=C(O)c1c(C(=O)O)c(-c2ccc(Cl)c(Cl)c2)n2c1CSC2,.,.,/,.,.,.
COc1ccc(CN2CN(c3ccc(Cl)cc3)C(=O)N(n3cnnc3)C2)cc1,.,.,/,44,.,.
COc1ccc(C=C(C#N)C(=O)c2ccccc2)cc1,/,/,/,.,.,/
Cc1ccc(C)c(N2CCN(C(=O)c3cc4ccccn4n3)CC2)c1,.,.,.,.,58,.
O=C1NC[C@@H](CCCCN2C[C@H](Cc3ccc(O)cc3)N(Cc3ccccc3)C(=O)C2=O)N(CCC2CCCCC2)C1=O,/,/,/,.,.,/
CCCn1c(CNc2ccccc2O)nc2ccccc21,.,62,/,.,.,.

# Screening data as filed in PubChem.
